Insulin prom up: MIN6 insulin promoter up-regulation. MIN6 insulin promoter-GFP reporter, high-content imaging; stronger effect = higher value. z-score at 5 µM. hit rate 0.3% among 190,000. AID 1625;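 active means z-score above 3 at 5 µM with at least 500 cells counted in the well; inconclusive means wells under 500 cells, flagged as cytotoxic or low count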
MT stabilizer: stabilizes microtubules in HeLa cells | HeLa tubulin immunostaining HCS, 24 h; share of cells brighter than vehicle mean+2SD | % tubulin-high responders, % at 10 µM | hit rate 0.83% among 200,000;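 active means plate Z-score above 3 for both tubulin-high and condensed-nucleus cell shares, with cell loss under 80%, at 10 µM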;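 further: anti alpha tubulin signal scored within the nucleus-defined area of each cell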
b-catenin transl: beta-catenin nuclear translocation modulation; nuclear translocation activity, % at 5 µM; HeLa beta-catenin nuclear translocation, immunofluorescence imaging; hit rate 0.3% among 190,000;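 active means nuclear translocation activity above 50% at 5 µM, with a well cell count of 50 or more; inconclusive means wells under 50 cells across six images, flagged as toxic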;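 further: per-cell ratio of nuclear to cytoplasmic median beta-catenin stain intensity; plate controls were DMSO negative control for no effect and GSK-3 inhibitor IX positive control for full effect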
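Test system: human HeLa cells, native beta-catenin. Compound dosing: 5 µM primary single dose, 0.1% DMSO, 0.02–20 µM confirmation series. Incubation: compound exposure 24 h at 37°C. Detection: beta-catenin immunostaining with DAPI counterstain, 20x imaging, 6 fields/well. Read-out basis: Nuclear/cytoplasmic beta-catenin signal ratio, % activation.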
Autophagy mod: autophagy modulation, high-content screen. MEF GFP-LC3 puncta imaging; test concentration mostly 10 µM. hit rate 0.98% among 190,000. calls only at 10 µM (by protocol);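 active means percentage of spot-positive cells more than 3 SD above its plate mean, without a fluorescence outlier flag or 80% toxicity; inconclusive means no clear call, values can overlap the other calls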;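 further: spot-positive cell cutoff set from DMSO-treated cells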
Wee1 stabilizer: human Wee1 degradation inhibition, primary screen. P30291. HeLa Luc-Wee1K328M stability, luciferase luminescence; 100% = proteasome inhibitor MG132 effect. reporter increase, % at 5 µM. hit rate 1.2% among 220,000. AID 1321;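 active means activation above the mean of all tested compounds plus 3 SD, set per screening run, cut at about 8.8% in these data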;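 further: cells exposed to compound for 20 h before luminescence read; 0% = DMSO alone and 100% = MG132 at 30 µM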
Target sequence (P30291 whole entry K328M): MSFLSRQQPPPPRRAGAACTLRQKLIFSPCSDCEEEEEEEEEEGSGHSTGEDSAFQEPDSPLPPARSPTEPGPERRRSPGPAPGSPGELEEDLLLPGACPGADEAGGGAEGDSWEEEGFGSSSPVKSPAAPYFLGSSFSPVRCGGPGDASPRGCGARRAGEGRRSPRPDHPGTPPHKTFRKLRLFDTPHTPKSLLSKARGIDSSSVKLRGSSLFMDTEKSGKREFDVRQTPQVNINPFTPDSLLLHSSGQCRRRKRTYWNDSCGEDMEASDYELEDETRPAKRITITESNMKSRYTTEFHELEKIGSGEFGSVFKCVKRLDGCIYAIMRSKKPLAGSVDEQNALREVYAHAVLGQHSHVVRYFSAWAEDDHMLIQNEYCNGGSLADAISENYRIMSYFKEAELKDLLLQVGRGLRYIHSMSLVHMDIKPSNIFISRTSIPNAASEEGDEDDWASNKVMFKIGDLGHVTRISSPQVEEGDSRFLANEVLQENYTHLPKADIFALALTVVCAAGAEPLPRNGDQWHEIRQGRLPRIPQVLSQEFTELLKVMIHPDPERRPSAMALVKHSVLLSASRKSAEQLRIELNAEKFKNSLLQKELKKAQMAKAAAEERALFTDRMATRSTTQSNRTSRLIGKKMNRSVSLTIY
* = called active by the depositor; i = inactive; ? = inconclusive; · = not tested or not shown; + = active, no number. Only some compounds are listed: those with a hit (about 2.9% of all), similar ones and a draw of the others.

SMILES | Insulin prom up | MT stabilizer | b-catenin transl | Autophagy mod | Wee1 stabilizer
COc1ccc(-c2csc(-c3ccc(C(=O)O)cc3)n2)cc1 | -0.6 | 4.1 | 1.9 | i | 10.0*
Cc1cc(C)c(C#N)c(SCC2COc3ccccc3O2)n1 (stereo not given) | 3.48* | 1.9 | 0.6 | i | 0.9
Cc1ccc(Nc2c([N+](=O)[O-])c(=O)oc3ccccc23)cc1 | -0.18 | 6.2 | 0.3 | i | -0.1
Cn1c(=O)[nH]c(=O)c2c1nc(N1CCCCCC1)n2CCOc1ccccc1 | 0.88 | 1.7 | 1.3 | i | -2.0
CCCOc1ccc2ccccc2c1/C=N/n1c(C)nnc1-n1nc(C)cc1C | -4.98 | 55.3* | 168.2* | i | 8.4
CCOC(=O)C1(Cc2ccccc2C(F)(F)F)CCN(Cc2ccon2)CC1 | -0.19 | · | 0.3 | · | -3.1
COc1ccc(-c2ccc(CO)o2)cc1N | -0.15 | 1.6 | -1.0 | + | -0.8
Cc1cnc(NC(=O)CN2CCN(c3ccccn3)CC2)s1 | 3.14* | 7.5 | 0.7 | i | -0.4
CC1(C)COC(c2cc([N+](=O)[O-])ccc2Cl)=N1 | -0.32 | 1.3 | -5.5 | i | 0.0
Cc1c(CN2CCC(CO)(Cc3cccc(C(F)(F)F)c3)CC2)c2ccccc2n1C | -0.4 | 3.1 | -3.0 | i | 1.2
N#Cc1cc2c(nc1SCC1COc3ccccc3O1)CCC2 (stereo not given) | -0.05 | 1.4 | 3.6 | i | -0.5
CCCCC(=O)Nc1nc2ccc(C(=O)OC)cc2s1 | -0.83 | 24.7* | 0.6 | i | 2.7
Oc1ccc(/C=N/Nc2nccnc2Cl)c(O)c1 | · | 3.6 | · | i | 10.1*
Cc1cccc(OCCN2C(=O)C(=O)c3cc(C)ccc32)c1 | -0.1 | 2.6 | 1.6 | + | 1.2
O=C1OCC2=C1C(c1ccc(F)cc1)CC(=O)N2c1ccccc1 (stereo not given) | 0.05 | 2.4 | 3.3 | i | 8.9*
CCOC(=O)c1c(NC(=S)Nc2ccccc2)sc2c1CCN(CC)C2 | 0.97 | 4.6 | -1.9 | i | -2.7
COC(=O)C1=C(Nc2cc(Cl)cc(Cl)c2)CSC1 | -0.51 | · | -1.8 | · | 5.3
COc1cc2c(cc1OC)CN(C(=O)/C=C/c1cccs1)CC2 | -0.49 | · | 120.1* | · | 2.2
COCCN(CCOC)Cc1cc(=O)oc2cc3c(cc12)CCC3 | 3.14* | 9.2 | -0.5 | i | 0.1
CCn1c(=O)[nH]c2cc(C(=O)Nc3cc(C)cc(C)c3)ccc2c1=O | 0.37 | 5.6 | -0.9 | i | -1.2
O=[N+]([O-])c1ccc(-c2nc(-c3cccs3)c(-c3cccs3)[nH]2)cc1 | · | 2.6 | · | + | -0.1
CCN1/C(=C/c2ccc3cc(C)ccc3[n+]2CC)Sc2cc(C)c(C)cc21 | ? | 14.5 | 3.9 | + | -3.7
COc1ccc2cc(/C(C)=N/NC(=O)c3cc(-c4cccnc4)nc4ccccc34)ccc2c1 | 0.55 | 3.4 | -0.4 | i | -0.6
CC(C)CNC(=O)CSc1nnc(-c2cccc(S(=O)(=O)N3CCCCC3)c2)o1 | 4.75* | 3.3 | -0.7 | i | -1.4
O=c1cc2c(=O)oc3cc(O)c(O)oc3c2c(O)c1O | 0.12 | · | -3.4 | · | 1.9
SMILES | Insulin prom up | MT stabilizer | b-catenin transl | Autophagy mod | Wee1 stabilizer
OCCSc1c(F)c(SCCO)c(SCCO)c(F)c1SCCO | · | 2.4 | · | i | 0.1
Cc1ccc(S(=O)(=O)c2nc(-c3cccs3)oc2NCCCN(C)C)cc1 | -5.47 | 3.7 | · | i | -1.1
CCC1Sc2ccccc2N(CC(=O)NC2CCCCC2)C1=O (stereo not given) | -0.64 | 2.2 | -0.1 | i | 9.3*
Cc1ccc(N2C(=O)N(CC(=O)C(C)(C)C)c3ccccc3S2(=O)=O)cc1 | -0.2 | 3.6 | -0.1 | i | -2.2
CC(=O)C1=C(C)NC(SCC(=O)c2ccccc2)=C(C#N)C1CC(C)C (stereo not given) | 0.37 | 4.6 | -3.4 | i | 0.8
O=C(N/N=C\c1cn(-c2ccccc2)nc1-c1ccccc1)c1ccc(Br)o1 | 3.24* | 3.4 | 3.1 | i | 0.4
Cc1ccc(S(=O)(=O)NC(C)(C)CN2CCC(Cc3ccccc3)CC2)cc1 | -1.75 | · | 0.6 | · | -0.2
Cc1ccc2nc3cc([N+](=O)[O-])cc([N+](=O)[O-])c3cc2c1 | · | 54.3 | 3.8 | + | 5.8
O=C(Cc1c(F)cccc1Cl)Nc1ccc(S(=O)(=O)NCC2CCCO2)cc1 (stereo not given) | 0.74 | 1.4 | 0.2 | i | -0.7
O=C(CN1CCN(c2ccc(F)cc2)CC1)NCc1cccs1 | 0.08 | 1.3 | 0.7 | i | 9.0*
N=C1c2ccccc2CN1NC(=O)CC12CC3CC(CC(C3)C1)C2 | -0.03 | 3.8 | -3.0 | i | 0.0
O=C(COC(=O)CC12CC3CC(CC(C3)C1)C2)Nc1cccnc1Cl | -0.32 | 3.6 | 0.3 | i | -2.3
O=C(c1cccc([N+](=O)[O-])c1)N1CCN(c2cccc(Cl)c2)CC1 | 0.25 | 26.7* | 14.4 | i | 1.1
c1cnc2ccc(C(c3nnnn3C3CCCCC3)N3CCN(C4CCCCC4)CC3)cc2c1 (stereo not given) | · | 3.4 | · | + | 0.6
O=S(=O)(c1ccc(Nc2ccc(-c3ccc4c(c3)OCCO4)nn2)cc1)N1CCCC1 | · | 12.1* | · | i | -1.4
CCc1ccccc1NC(=S)/N=C(\N)Nc1nc(C)c2cc(C)ccc2n1 | -0.99 | 22.6* | 10.5 | i | 2.6
CCN(CC)CC(C)OC(=O)c1ccccc1Cl (stereo not given) | -0.09 | 2.6 | 0.6 | + | -1.0
CC(C)NC(=O)C1CCN(C(=O)c2ccc(-c3ccccc3)cc2)CC1 | 0.22 | 2.1 | 0.4 | i | 10.8*
O=C(Cc1ccccc1)Nc1ccccc1C(=O)Nc1ccccc1 | 0.24 | 5.1 | 0.8 | i | 10.8*
Cc1c(Cl)cn2c(=O)cc(CN3CCN(c4ccc(F)cc4)CC3)nc2c1Cl | -0.21 | 8.1 | 3.5 | i | -0.2
CCCCCCNC(=O)CCCCCNS(=O)(=O)c1ccc(Br)cc1 | -0.36 | 4.4 | -0.8 | i | 5.1
Cn1nnnc1SCC1=C(C(=O)O)N2C(=O)C(NC(=O)Cn3nc(C(F)F)cc3C3CC3)C2SC1 (stereo not given) | 0.76 | 4.6 | -2.2 | + | 0.1
CN(C)C=Nc1ncc2c([nH]c3ccccc32)c1C#N | 1.18 | 8.0 | -6.1 | i | -1.5
COc1ccc2[nH]c(=O)c(CN(Cc3ccco3)C(=O)c3ccccc3)cc2c1 | · | 3.7 | -7.2 | i | -1.0
Cc1c(-n2c(SCC(=O)C(C)(C)C)nc3ccccc3c2=O)c(=O)n(-c2ccccc2)n1C | 0.89 | 1.5 | 0.3 | i | -1.2
Cc1ccc2nc(C3CCCN(C(=S)Nc4cccc(C)c4C)C3)[nH]c2c1 (stereo not given) | 0.18 | 29.5* | -0.4 | i | 4.3
COc1cc2c(cc1OC)CN(C(=O)c1cc3ccccc3oc1=O)CC2 | 0.17 | 19.2* | 0.6 | i | -1.3
COc1ccc(-c2nc(CC(=O)O)cs2)cc1 | 1.16 | 2.9 | · | i | 0.7
